# Experimental data published in ChEMBL document CHEMBL4689842, “EUbOPEN Chemogenomics Library wave 1” (2021).
# Values joined by “and” are separate entries in the source; they are usually repeats but may differ in a detail not shown here. Equal values may be shown once.
# Test system: HEK-293T
# Assay: Multiplex assay against HEK293T;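 on Population Tubulin-Different-Phenotype (%): share of the cells with healthy nuclei that show this phenotype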
# Assay type: toxicity, cell-based
# Conditions: human
# Method in brief: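 Hoechst33342, BioTracker Green Microtubule Cytoskeleton Dye, MitoTracker Red and Annexin V Alexa Fluor 680 were added to live cells at seeding, and imaging on a CQ1 microscope at 37°C and 5% CO2 followed compound addition. Gating by CellPathfinder machine learning separated cells into Hoechst high-intensity objects or normal cells, then normal cells into healthy, pyknosed or fragmented nuclei, then pyknosed cells into mitotic or apoptotic. Per cents of healthy-nucleus cells are reported for the tubulin, mitochondrial-mass and membrane-permeability phenotypes.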
# [1] = 12 h, 10 µM, compound concentration 10 uM, replicate 1
# [2] = 12 h, 10 µM, compound concentration 10 uM, replicate 2
# [3] = 24 h, 10 µM, compound concentration 10 uM, replicate 1
# [4] = 24 h, 10 µM, compound concentration 10 uM, replicate 2
# [5] = 48 h, 10 µM, compound concentration 10 uM, replicate 1
# [6] = 48 h, 10 µM, compound concentration 10 uM, replicate 2
# [7] = 12 h, 1 µM, compound concentration 1 uM, replicate 1
# [8] = 12 h, 1 µM, compound concentration 1 uM, replicate 2
# [9] = 24 h, 1 µM, compound concentration 1 uM, replicate 1
# [10] = 24 h, 1 µM, compound concentration 1 uM, replicate 2
structure (smiles),measurement,setting,value
CN1CCN(C(=O)C(C)(C)c2ccc(C(=O)Nc3cn4cc(-c5ccncc5)ccc4n3)cc2)CC1 [T3-CLK],Population Hoechst High Intensity Objects (%),[1],16% and 14% and 10%
same,Population Membrane Permeable-Phenotype (%),[1],6% and 17%
same,Population Normal (%),[1],83% and 85% and 89%
same,Population Pyknosed Nuclei (%),[1],24% and 27%
same,Population Fragmented Nuclei (%),[2],4% and 3% and 6%
same,Population Hoechst High Intensity Objects (%),[2],7% and 4%
same,Population Membrane Permeable-Phenotype (%),[2],10% and 5%
same,Population Mitotic Cells (%),[2],49% and 79% and 91%
same,Population Normal (%),[2],92% and 95%
same,Population Tubulin-Different-Phenotype (%),[2],89% and 85% and 39%
same,Population Fragmented Nuclei (%),[3],15% and 17% and 6%
same,Population Hoechst High Intensity Objects (%),[3],18% and 17% and 6%
same,Population Membrane Permeable-Phenotype (%),[3],9% and 11% and 13%
same,Population Normal (%),[3],81% and 82% and 93%
same,Population Tubulin-Different-Phenotype (%),[3],100% and 76% and 34%
same,Population Fragmented Nuclei (%),[4],4% and 7%
same,Population Membrane Permeable-Phenotype (%),[4],14% and 16% and 8%
same,Population Normal (%),[4],91% and 97% and 94%
same,Population Tubulin-Different-Phenotype (%),[4],91% and 70% and 94%
same,Population Apoptotic (%),[5],92%
same,Population Fragmented Nuclei (%),[5],19%
same,Population Healthy Nuclei (%),[5],10%
same,Population Hoechst High Intensity Objects (%),[5],18%
same,Population Membrane Permeable-Phenotype (%),[5],0%
same,Population Mitochondria Different-Phenotype (%),[5],94%
same,Population Mitotic Cells (%),[5],7%
same,Population Normal (%),[5],81%
same,Population Pyknosed Nuclei (%),[5],70%
same,Population Tubulin-Different-Phenotype (%),[5],77%
same,Total Cell Count,[5],216
same,Population Apoptotic (%),[6],91%
same,Population Fragmented Nuclei (%),[6],7%
same,Population Healthy Nuclei (%),[6],17%
same,Population Hoechst High Intensity Objects (%),[6],4%
same,Population Membrane Permeable-Phenotype (%),[6],12%
same,Population Mitochondria Different-Phenotype (%),[6],79%
same,Population Mitotic Cells (%),[6],8%
same,Population Normal (%),[6],95%
same,Population Pyknosed Nuclei (%),[6],75%
same,Population Tubulin-Different-Phenotype (%),[6],87%
same,Total Cell Count,[6],142
Cc1ccc2nc(NCCN)c3ncc(C)n3c2c1.O=C(O)C(F)(F)F.O=C(O)C(F)(F)F,Population Apoptotic (%),[7],29%
same,Population Fragmented Nuclei (%),[7],14%
same,Population Healthy Nuclei (%),[7],67%
same,Population Hoechst High Intensity Objects (%),[7],13%
same,Population Membrane Permeable-Phenotype (%),[7],6%
same,Population Mitochondria Different-Phenotype (%),[7],2%
same,Population Mitotic Cells (%),[7],70%
same,Population Normal (%),[7],86%
same,Population Pyknosed Nuclei (%),[7],18%
same,Population Tubulin-Different-Phenotype (%),[7],3%
same,Total Cell Count,[7],581
same,Population Apoptotic (%),[8],14%
same,Population Fragmented Nuclei (%),[8],10%
same,Population Healthy Nuclei (%),[8],85%
same,Population Hoechst High Intensity Objects (%),[8],2%
same,Population Membrane Permeable-Phenotype (%),[8],1%
same,Population Mitochondria Different-Phenotype (%),[8],9%
same,Population Mitotic Cells (%),[8],85%
same,Population Normal (%),[8],97%
same,Population Pyknosed Nuclei (%),[8],3%
same,Population Tubulin-Different-Phenotype (%),[8],5%
same,Total Cell Count,[8],1754
same,Population Apoptotic (%),[1],25%
same,Population Fragmented Nuclei (%),[1],13%
same,Population Healthy Nuclei (%),[1],58%
same,Population Hoechst High Intensity Objects (%),[1],14%
same,Population Membrane Permeable-Phenotype (%),[1],5%
same,Population Mitochondria Different-Phenotype (%),[1],14%
same,Population Mitotic Cells (%),[1],75%
same,Population Normal (%),[1],85%
same,Population Pyknosed Nuclei (%),[1],27%
same,Population Tubulin-Different-Phenotype (%),[1],14%
same,Total Cell Count,[1],591
same,Population Apoptotic (%),[2],26%
same,Population Fragmented Nuclei (%),[2],5%
same,Population Healthy Nuclei (%),[2],83%
same,Population Hoechst High Intensity Objects (%),[2],5%
same,Population Membrane Permeable-Phenotype (%),[2],1%
same,Population Mitochondria Different-Phenotype (%),[2],27%
same,Population Mitotic Cells (%),[2],73%
same,Population Normal (%),[2],94%
same,Population Pyknosed Nuclei (%),[2],10%
same,Population Tubulin-Different-Phenotype (%),[2],19%
same,Total Cell Count,[2],1004
same,Population Apoptotic (%),[9],35%
same,Population Fragmented Nuclei (%),[9],14%
same,Population Healthy Nuclei (%),[9],76%
same,Population Hoechst High Intensity Objects (%),[9],6%
same,Population Membrane Permeable-Phenotype (%),[9],5%
same,Population Mitochondria Different-Phenotype (%),[9],3%
same,Population Mitotic Cells (%),[9],64%
same,Population Normal (%),[9],93%
same,Population Pyknosed Nuclei (%),[9],8%
same,Population Tubulin-Different-Phenotype (%),[9],6%
same,Total Cell Count,[9],670
same,Population Apoptotic (%),[10],5%
same,Population Fragmented Nuclei (%),[10],30%
same,Population Healthy Nuclei (%),[10],67%
same,Population Hoechst High Intensity Objects (%),[10],3%
same,Population Membrane Permeable-Phenotype (%),[10],4%
same,Population Mitochondria Different-Phenotype (%),[10],1%
same,Population Mitotic Cells (%),[10],94%
same,Population Normal (%),[10],96%
same,Population Pyknosed Nuclei (%),[10],1%
same,Total Cell Count,[10],2957
same,Population Apoptotic (%),[3],38%
same,Population Fragmented Nuclei (%),[3],14%
same,Population Healthy Nuclei (%),[3],60%
same,Population Hoechst High Intensity Objects (%),[3],20%
same,Population Membrane Permeable-Phenotype (%),[3],6%
same,Population Mitochondria Different-Phenotype (%),[3],18%
same,Population Mitotic Cells (%),[3],61%
same,Population Normal (%),[3],79%
same,Population Pyknosed Nuclei (%),[3],25%
same,Population Tubulin-Different-Phenotype (%),[3],12%
same,Total Cell Count,[3],482
same,Population Apoptotic (%),[4],44%
same,Population Fragmented Nuclei (%),[4],7%
same,Population Healthy Nuclei (%),[4],85%
same,Population Hoechst High Intensity Objects (%),[4],10%
same,Population Membrane Permeable-Phenotype (%),[4],1%
same,Population Mitochondria Different-Phenotype (%),[4],27%
same,Population Mitotic Cells (%),[4],55%
same,Population Normal (%),[4],89%
same,Population Pyknosed Nuclei (%),[4],6%
same,Population Tubulin-Different-Phenotype (%),[4],19%
same,Total Cell Count,[4],858
